Results on 15 compounds are retold here after ChEMBL document CHEMBL2163197, “Synthesis and antimitotic and tubulin interaction profiles of novel pinacol derivatives of podophyllotoxins” (2012).

Calls of active or inactive are those of the source. The calls are words filed in the database; no cut-off is given here.

For experiment [1], the system named is SK-BR-3. Description: Growth inhibition of human SKBR3 cells after 72 hrs by SRB assay. The experiment is classed as functional. The conditions noted are these: SK-BR-3, 72 h. The method, boiled down: (§1)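 Cell lines kept in RPMI with 10% FCS, 2 mM L-glutamine, penicillin/streptomycin at 37 °C, 5% CO2. Exposure 72 h to 10 concentrations from 10 to 0.0026 μg/mL. Cells fixed in 1% glutaraldehyde, stained with 0.4% SRB for 30 min, dye extracted in 10 mM Trizma base, absorbance read at 490 nm. GI50 from triplicate dose-response cultures by NCI algorithm; mean ± SD of three independent experiments.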

The species named for experiment [2] is Bos taurus. The experiment in a line: Inhibition of bovine brain tubulin polymerization at 1 uM after 30 mins by spectrophotometric analysis.
The subject of experiment [3] is A549. The experiment in a line: Cell cycle arrest in human A549 cells assessed as accumulation at G2/M phase at 0.001 to 100 uM after 20 hrs by propidium iodide staining-based flow cytometry. It counts as functional. The method, boiled down:
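A-549 cells (180 000 per mL) incubated 20 h with ligands from 1 nM to 100 μM, with untreated and DMSO vehicle controls. Cells fixed in 70% ethanol, RNase-treated and stained with propidium iodide. DNA content read by flow cytometry to give percent of cells in each cycle phase. Lowest concentration giving G2/M arrest recorded.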

Experiment [4] has as its system A549. Description: Antimitotic activity in human A549 cells assessed as induction of microtubule depolymerization at 0.05 to 100 uM after 20 hrs by Hoechst 33342 staining-based fluorescence microscopy. The experiment is classed as functional, cell-based. The essentials: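 A-549 lung carcinoma cells plated at 150 000 cells/ml on coverslips, cultured overnight, then exposed to ligands or DMSO vehicle (residual DMSO <0.5%). Cells permeabilised with Triton X100, fixed in 3.7% formaldehyde, stained with DM1A anti-α-tubulin and FITC secondary, chromatin stained with 1 μg/mL Hoechst 33342. Examined by epifluorescence microscopy. Methods state 24 h exposure; legend states 20 h.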

The test system of experiment [5] is A549. The experiment in a line: Growth inhibition of human A549 cells after 72 hrs by SRB assay. It counts as functional. The conditions noted are these: A549, 72 h. The method, boiled down: as §1
For experiment [6], the system named is HT-29. Description: Growth inhibition of human HT-29 cells after 72 hrs by SRB assay. The experiment is classed as functional. The conditions noted are these: HT-29, 72 h. The essentials:
as §1

The species named for experiment [7] is Bos taurus. Description: Displacement of MTC from bovine brain tubulin colchicine binding site at 20 uM by fluorometric assay. The essentials: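 Calf brain tubulin 10 μM with 10 μM MTC in 10 mM sodium phosphate, 0.1 mM GTP, pH 7.0, with 20 μM ligand. Excitation at 350 nm. Fluorescence emission spectra recorded and the decrease relative to tubulin-bound MTC taken as displacement from the colchicine site.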

`COc1cc([C@@H]2c3cc4c(cc3[C@](O)(C3(O)C5CCCC3CCC5)[C@H]3COC(=O)[C@H]23)OCO4)cc(OC)c1OC` (stereo partly drawn): the GI50 stood at 7.39 nM in experiment [1], 6.39 nM in experiment [5] and 5.14 nM in experiment [6]. In experiment [2], this compound returned an inhibition of 45.1%. Further, in experiment [3], the Activity was greater than 70%. In experiment [4], the outcome was Active.

For `COc1cc([C@@H]2c3cc4c(cc3[C@](O)(C3(O)CCC3)[C@H]3COC(=O)[C@H]23)OCO4)cc(OC)c1OC`, the GI50 in experiment [1] is 219 nM; in experiment [5], 191 nM; in experiment [6], 198 nM. In experiment [3], the Activity is greater than 70%. Besides, the outcome in experiment [4] was Active.

On to `COc1cc([C@@H]2c3cc4c(cc3[C@@](O)(C3(O)CCOCC3)[C@H]3COC(=O)[C@@H]23)OCO4)cc(OC)c1OC`, for which the GI50 worked out at 8010 nM in experiment [1], 8920 nM in experiment [5] and 15400 nM in experiment [6]. In experiment [2], this compound yielded an inhibition of 2.8%. In addition, the Activity in experiment [3] is greater than 70%. In addition, the outcome in experiment [4] was Active.

As for `COc1cc([C@@H]2c3cc4c(cc3[C@](O)(C3(O)CCCC3)[C@H]3COC(=O)[C@H]23)OCO4)cc(OC)c1OC`, the GI50 in experiment [1] stood at 439 nM; in experiment [5] it was 444 nM; in experiment [6], 451 nM. Moreover, the Activity in experiment [3] is on record as greater than 70%. Further, in experiment [4], the outcome was Active.

Consider `COc1cc([C@@H]2c3cc4c(cc3[C@](O)([C@](O)(c3ccccc3)C(C)C)[C@H]3COC(=O)[C@H]23)OCO4)cc(OC)c1OC`, for which the concentration for 50% growth inhibition (GI50) in experiment [1] was found to be 148 nM; in experiment [5] it was 139 nM; in experiment [6], 159 nM. The Activity in experiment [3] is given as greater than 70%. Moreover, in experiment [4], the result was Active.

`COc1cc([C@@H]2c3cc4c(cc3[C@H](O)[C@H]3COC(=O)[C@H]23)OCO4)cc(OC)c1OC` [PODOFILOX]: in experiment [2], the inhibition stood at 7%. Besides, the Activity in experiment [3] is greater than 70%; in experiment [7] it was 25%. Also, the outcome in experiment [4] was Active. The GI50 in experiment [5] and in experiment [6] was 12 nM throughout.

For `COc1cc([C@@H]2c3cc4c(cc3[C@@](O)(C3(O)C5CCCC3CCC5)[C@H]3COC(=O)[C@H]23)OCO4)cc(OC)c1OC` (stereo partly drawn), the 50% growth inhibitory concentration (GI50) was found to be 6720 nM in experiment [1], 5680 nM in experiment [5] and 6420 nM in experiment [6]. Moreover, the inhibition in experiment [2] came out at 12%. Moreover, the Activity in experiment [3] is greater than 70%; in experiment [7], 15%. For the same compound, the result in experiment [4] was Active.

For the compound `COc1cc([C@@H]2c3cc4c(cc3[C@](O)(C3(O)CCCCC3)[C@H]3COC(=O)[C@H]23)OCO4)cc(OC)c1OC`, the GI50 in experiment [1] was 64.9 nM; in experiment [5], 90.8 nM; in experiment [6], 97.5 nM. The Activity in experiment [3] is greater than 70%. The outcome in experiment [4] was Active.

`COc1cc([C@@H]2c3cc4c(cc3[C@@](O)(C3(O)CCCCC3)[C@H]3COC(=O)[C@H]23)OCO4)cc(OC)c1OC`: the values for the GI50 in experiment [1], in experiment [5] and in experiment [6] were 610 nM, 547 nM and 859 nM, respectively.

Regarding `CCC[C@@H](O)[C@@]1(O)c2cc3c(cc2[C@@H](c2cc(OC)c(OC)c(OC)c2)[C@H]2C(=O)OC[C@@H]21)OCO3`, the GI50 in experiment [1] was 288 nM; in experiment [5], 279 nM; in experiment [6], 404 nM.

Turning to `COc1cc([C@@H]2c3cc4c(cc3/C(=C(/C)C(C)C)[C@H]3COC(=O)[C@@H]23)OCO4)cc(OC)c1OC`, the GI50 in experiment [1] came out at 4530 nM; in experiment [5], 7700 nM; in experiment [6], 10200 nM.

Turning to `COc1cc([C@@H]2c3cc4c(cc3[C@](O)(C(C)(C)O)[C@H]3COC(=O)[C@H]23)OCO4)cc(OC)c1OC`, the GI50 in experiment [1] came out at 457 nM; in experiment [5] it was 577 nM; in experiment [6], 598 nM.

`COc1cc([C@@H]2c3cc4c(cc3[C@](O)(C3(O)CCSCC3)[C@H]3COC(=O)[C@@H]23)OCO4)cc(OC)c1OC`: the figures for the GI50 in experiment [1], in experiment [5] and in experiment [6] were 1780 nM, 3320 nM and 2620 nM, respectively.

On to `COc1cc([C@@H]2c3cc4c(cc3[C@](O)(C3(O)CCOCC3)[C@H]3COC(=O)[C@@H]23)OCO4)cc(OC)c1OC`, for which the figures for the GI50 in experiment [1], in experiment [5] and in experiment [6] were 25.9 nM, 29 nM and 26.8 nM, respectively. This compound also showed an inhibition in experiment [2] of 21.1%. Moreover, the Activity in experiment [3] is recorded as greater than 70%. For the same compound, in experiment [4], the outcome was Active.

For the compound `COc1cc([C@@H]2c3cc4c(cc3[C@H](C(C)C)[C@H]3COC(=O)[C@@H]23)OCO4)cc(OC)c1OC`, the GI50 turned out to be 84.1 nM in experiment [1], 79.5 nM in experiment [5] and 83.1 nM in experiment [6]. The same compound showed an inhibition in experiment [2] of 84.5%. The Activity in experiment [3] is greater than 70%; in experiment [7], 35%. Moreover, in experiment [4], the outcome was Active.
